# Experimental data as given in ChEMBL document CHEMBL1123589, “Phenylpiperazine-based radiopharmaceuticals for brain imaging. 3. Synthesis and evaluation of radioiodinated 1-alkyl-4-phenylpiperazines” (J Med Chem, 1987).
# Legend:
# Details in all cases: in vivo
# Rattus norvegicus [1] = test: The biodistribution of the [125I]-labeled compound in rats after intravenous injection was evaluated in adrenal at 0.25 hrs; value ranges from 0.84-0.91 (ID.kg/g); type: ADME, organism-based
# Summary of the method: (§1)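 Male Sprague-Dawley rats (250–300 g) under ether anesthesia were given an iv injection of no-carrier-added 125I-labelled agent (10–15 μCi in 0.1 mL saline). The agent was iodinated with chloramine-T in acetate buffer and purified by C-18 HPLC. Groups of N = 3 were killed at 0.25, 1 and 4 h. Blood and tissues were weighed and γ-counted. Values are % ID·kg/g, mean (range).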
# Rattus norvegicus [2] = test: The biodistribution of the [125I]-labeled compound in rats after intravenous injection was evaluated in adrenal at 1.00 hrs; value ranges from 0.78-1.46 (ID.kg/g); type: ADME, organism-based; summary of the method: as §1
# Rattus norvegicus [3] = test: The biodistribution of the [125I]-labeled compound in rats after intravenous injection was evaluated in adrenal at 4.00 hrs; value ranges from 1.09-1.22 (ID.kg/g); type: ADME, organism-based; summary of the method: as §1
# Rattus norvegicus [4] = test: The biodistribution of the [125I]-labeled compound in rats after intravenous injection was evaluated in blood at 0.25 hrs (ID.kg/g); type: ADME, organism-based; summary of the method: as §1
# Rattus norvegicus [5] = test: The biodistribution of the [125I]-labeled compound in rats after intravenous injection was evaluated in blood at 1.00 hrs (ID.kg/g); type: ADME, organism-based; summary of the method: as §1
# Rattus norvegicus [6] = test: The biodistribution of the [125I]-labeled compound in rats after intravenous injection was evaluated in blood at 4.00 hrs (ID.kg/g); type: ADME, organism-based; summary of the method: as §1
# Rattus norvegicus [7] = test: The biodistribution of the [125I]-labeled compound in rats after intravenous injection was evaluated in brain at 0.25 hrs; value ranges from 0.10-0.16 (ID.kg/g); type: ADME, organism-based; summary of the method: as §1
# Rattus norvegicus [8] = test: The biodistribution of the [125I]-labeled compound in rats after intravenous injection was evaluated in heart at 0.25 hrs (ID.kg/g); type: ADME, organism-based; summary of the method: as §1
# Rattus norvegicus [9] = test: The biodistribution of the [125I]-labeled compound in rats after intravenous injection was evaluated in heart at 1.00 hrs; value ranges from 0.14-0.18 (ID.kg/g); type: ADME, organism-based
# Summary of the method: (§2)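 Male Sprague-Dawley rats (250–300 g), under ether anesthesia, given 10–15 μCi of the NCA ¹²⁵I-labeled agent iv in 0.1 mL saline. Groups of N = 3 were killed at 0.25, 1 or 4 h. Blood and tissues were removed, weighed and counted in a γ-well scintillation counter. Values are mean % ID·kg/g (range).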
# Rattus norvegicus [10] = test: The biodistribution of the [125I]-labeled compound in rats after intravenous injection was evaluated in lung at 4.00 hrs; value ranges from 0.53-0.59 (ID.kg/g); type: ADME, organism-based
# Summary of the method: (§3)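 Male Sprague-Dawley rats (250–300 g) under ether anesthesia given iv 0.1 mL saline containing 10–15 μCi of NCA ¹²⁵I-labeled agent (chloramine-T iodination, HPLC-purified). Groups of 3 killed at 0.25, 1 and 4 h. Blood and tissues excised, weighed and γ-counted. Values are mean (range) of % injected dose × body mass (kg) per gram of tissue.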
# Rattus norvegicus [11] = test: The biodistribution of the [125I]-labeled compound in rats after intravenous injection was evaluated in muscle at 0.25 hrs (ID.kg/g); type: ADME, organism-based, Muscle tissue; summary of the method: as §3
# Rattus norvegicus [12] = test: The biodistribution of the [125I]-labeled compound in rats after intravenous injection was evaluated in muscle at 4.00 hrs (ID.kg/g); type: ADME, organism-based, Muscle tissue; summary of the method: as §3
# Rattus norvegicus [13] = test: The biodistribution of the [125I]-labeled compound in rats after intravenous injection was evaluated in thyroid at 1.00 hrs; value ranges from 1.41-1.72 (ID.kg/g); type: ADME, organism-based, Thyroid gland; summary of the method: as §3
# Rattus norvegicus [14] = test: The biodistribution of the [125I]-labeled compound in rats after intravenous injection was evaluated in thyroid at 4.00 hrs; value ranges from 2.64-2.80 (ID.kg/g); type: ADME, organism-based, Thyroid gland; summary of the method: as §3
# Rattus norvegicus [15] = test: The biodistribution of the [125I]-labeled compound in rats after intravenous injection was evaluated in thyroid at 0.25 hrs; value ranges from 1.44-2.04 (ID.kg/g); type: ADME, organism-based, Thyroid gland; summary of the method: as §3
# Rattus norvegicus [16] = test: The biodistribution of the [125I]-labeled compound in rats after intravenous injection was evaluated in fat at 0.25 hr (ID. kg/g); type: ADME, organism-based, Adipose tissue; summary of the method: as §1
# Rattus norvegicus [17] = test: The biodistribution of the [125I]-labeled compound in rats after intravenous injection was evaluated in fat at 1.00 hrs (ID.kg/g); type: ADME, organism-based, Adipose tissue; summary of the method: as §1
# Rattus norvegicus [18] = test: The biodistribution of the [125I]-labeled compound in rats after intravenous injection was evaluated in brain at 1.00 hrs; value ranges from 0.08-0.10 (ID.kg/g); type: ADME, organism-based; summary of the method: as §1
# Rattus norvegicus [19] = test: The biodistribution of the [125I]-labeled compound in rats after intravenous injection was evaluated in brain at 4.00 hrs (ID.kg/g); type: ADME, organism-based; summary of the method: as §1
# Rattus norvegicus [20] = test: The biodistribution of the [125I]-labeled compound in rats after intravenous injection was evaluated in fat at 4.00 hrs; value ranges from 0.02-0.04 (ID.kg/g); type: ADME, organism-based, Adipose tissue; summary of the method: as §1
# Rattus norvegicus [21] = test: The biodistribution of the [125I]-labeled compound in rats after intravenous injection was evaluated in kidney at 1.00 hrs; value ranges from 0.35-0.42 (ID.kg/g); type: ADME, organism-based; summary of the method: as §2
# Rattus norvegicus [22] = test: The biodistribution of the [125I]-labeled compound in rats after intravenous injection was evaluated in kidney at 4.00 hrs; value ranges from. 28-0.30(ID.kg/g); type: ADME, organism-based; summary of the method: as §2
# Rattus norvegicus [23] = test: The biodistribution of the [125I]-labeled compound in rats after intravenous injection was evaluated in liver at 0.25 hr; value ranges from; value ranges from 0.45-0.60 (ID.kg/g); type: ADME, organism-based; summary of the method: as §2
# Rattus norvegicus [24] = test: The biodistribution of the [125I]-labeled compound in rats after intravenous injection was evaluated in liver at 1.00 hr 0.46-0.90 (ID.kg/g); type: ADME, organism-based; summary of the method: as §2
# Rattus norvegicus [25] = test: The biodistribution of the [125I]-labeled compound in rats after intravenous injection was evaluated in liver at 4.00 hrs (ID.kg/g); type: ADME, organism-based; summary of the method: as §2
# Rattus norvegicus [26] = test: The biodistribution of the [125I]-labeled compound in rats after intravenous injection was evaluated in lung at 0.25 hrs; value ranges from 1.0-1.14 (ID.kg/g); type: ADME, organism-based; summary of the method: as §2
# Rattus norvegicus [27] = test: The biodistribution of the [125I]-labeled compound in rats after intravenous injection was evaluated in lung at 1.00 hrs; value ranges from 0.65-0.85 (ID.kg/g); type: ADME, organism-based; summary of the method: as §2
# Rattus norvegicus [28] = test: The biodistribution of the [125I]-labeled compound in rats after intravenous injection was evaluated in kidney at 0.25 hr; value ranges from 0.35-0.39 (ID.kg/g); type: ADME, organism-based; summary of the method: as §2
# Rattus norvegicus [29] = test: The biodistribution of the [125I]-labeled compound in rats after intravenous injection was evaluated in heart at 4.00 hrs; value ranges from 0.11-0.13 (ID.kg/g); type: ADME, organism-based; summary of the method: as §2
# Rattus norvegicus [30] = test: The biodistribution of the [125I]-labeled compound in rats after intravenous injection was evaluated in muscle at 1.00 hrs (ID.kg/g); type: ADME, organism-based, Muscle tissue; summary of the method: as §3
smiles,measurement,setting,value
CCCCCCN1CCN(c2ccc(I)cc2)CC1,Biodistribution,Rattus norvegicus [1],0.91%
same,Biodistribution,Rattus norvegicus [2],1.46%
same,Biodistribution,Rattus norvegicus [3],1.22%
same,Biodistribution,Rattus norvegicus [4],0.01 % ID·kg/g
same,Biodistribution,Rattus norvegicus [5],0.01 % ID·kg/g
same,Biodistribution,Rattus norvegicus [6],0.01 % ID·kg/g
same,Biodistribution,Rattus norvegicus [7],0.16%
same,Biodistribution,Rattus norvegicus [8],0.24%
same,Biodistribution,Rattus norvegicus [9],0.18%
same,Biodistribution,Rattus norvegicus [10],0.59%
same,Biodistribution,Rattus norvegicus [11],0.03 % ID·kg/g
same,Biodistribution,Rattus norvegicus [12],0.02 %ID·kg/g
same,Biodistribution,Rattus norvegicus [13],1.72%
same,Biodistribution,Rattus norvegicus [14],2.8%
same,Biodistribution,Rattus norvegicus [15],2.04%
same,Biodistribution,Rattus norvegicus [16],0.01 % ID·kg/g
same,Biodistribution,Rattus norvegicus [17],0.02 % ID·kg/g
same,Biodistribution,Rattus norvegicus [18],0.1%
same,Biodistribution,Rattus norvegicus [19],0.09%
same,Biodistribution,Rattus norvegicus [20],0.04%
same,Biodistribution,Rattus norvegicus [21],0.42%
same,Biodistribution,Rattus norvegicus [22],0.3%
same,Biodistribution,Rattus norvegicus [23],0.6%
same,Biodistribution,Rattus norvegicus [24],0.9%
same,Biodistribution,Rattus norvegicus [25],0.78%
same,Biodistribution,Rattus norvegicus [26],1.14%
same,Biodistribution,Rattus norvegicus [27],0.85%
same,Biodistribution,Rattus norvegicus [28],0.39%
same,Biodistribution,Rattus norvegicus [29],0.13%
same,Biodistribution,Rattus norvegicus [30],0.02 %ID·kg/g
